We go through 13 molecules from ChEMBL document CHEMBL1129283, “New sigma and 5-HT1A receptor ligands: omega-(tetralin-1-yl)-n-alkylamine derivatives” (J Med Chem, 1996).

The structures appear in SMILES notation. Bounds are passed on as bounds.

Experiment [1] in a line: Selectivity for 5-hydroxytryptamine 1A and sigma receptors. More on the design: reference not given here.
The target of experiment [2] is T1, 5-hydroxytryptamine receptor 1A (Rattus norvegicus, UniProt P19327).
T1 sequence (P19327 whole entry): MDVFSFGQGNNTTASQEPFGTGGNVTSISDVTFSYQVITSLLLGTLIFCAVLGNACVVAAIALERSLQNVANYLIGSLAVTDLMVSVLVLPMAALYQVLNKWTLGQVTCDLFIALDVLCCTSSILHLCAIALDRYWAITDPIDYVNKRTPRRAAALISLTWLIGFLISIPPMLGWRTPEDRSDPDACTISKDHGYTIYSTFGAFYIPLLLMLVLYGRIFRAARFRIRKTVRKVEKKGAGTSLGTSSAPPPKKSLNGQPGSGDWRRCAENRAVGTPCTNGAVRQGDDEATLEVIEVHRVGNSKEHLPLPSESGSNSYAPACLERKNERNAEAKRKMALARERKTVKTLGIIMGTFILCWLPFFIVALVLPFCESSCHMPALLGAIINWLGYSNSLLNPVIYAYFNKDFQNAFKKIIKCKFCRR
As to the kind of experiment: Displacement of [3H]5-HT from rat hippocampal 5-hydroxytryptamine 1A receptor with 10e-6 M ketanserin. Format: tissue-based, Hippocampus. In a few lines: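 Rat hippocampal membranes, preincubated 15 min at 37 °C in 50 mM Tris-HCl pH 7.6. Assay buffer was 50 mM Tris-HCl with 4 mM CaCl2, 5.7 mM ascorbic acid and […], pH 7.6. Used 20 nM [3H]5-HT, 15 min at 37 °C, then filtration. IC50 from 2–3 experiments in triplicate (6–9 concentrations); Ki by Cheng–Prusoff.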
For orientation: Loss of bound radioactivity is the signal in a displacement assay; it reports binding, not function.

Another experiment is filed under the species Cavia porcellus. Nature of the experiment: Selectivity for PCP and sigma receptors.
Experiment [3] concerns the target Sigma non-opioid intracellular receptor 1 (Rattus norvegicus, UniProt Q9R0C9). As to the kind of experiment: Inhibitory activity against Sigma opioid receptor type 1 isolated from whole rat membranes using [3H](+)-pentazocine as radioligand. In a few lines: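 Membranes came from male Sprague–Dawley rat whole brain minus cerebellum and pons-medulla, in 50 mM Tris-HCl pH 7.8, washed four times. Incubated with [3H]-(+)-pentazocine 120 min at 25 °C, then filtered on polyethylenimine-soaked filters. Nonspecific binding was set with 10 µM haloperidol. IC50 from 2–3 experiments in triplicate (6–9 concentrations); Ki by Cheng–Prusoff.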

Sequence of Sigma non-opioid intracellular receptor 1 (Q9R0C9 whole entry): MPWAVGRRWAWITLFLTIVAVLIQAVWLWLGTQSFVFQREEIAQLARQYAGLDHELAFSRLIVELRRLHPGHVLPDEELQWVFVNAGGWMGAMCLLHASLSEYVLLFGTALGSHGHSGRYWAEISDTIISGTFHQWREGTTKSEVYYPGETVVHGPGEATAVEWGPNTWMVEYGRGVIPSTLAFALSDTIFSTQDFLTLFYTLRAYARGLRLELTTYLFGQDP

`COc1cccc2c1CCC=C2CCCN1CCN(Cc2ccccc2)CC1` gave a Selectivity in experiment [1] greater than 10.

`COc1ccc2c(c1)C(CCCN1CCNCC1)CCC2` (stereo unspecified) returned an inhibition constant Ki in experiment [2] greater than 1430 nM.

For the molecule `COc1ccc2c(c1)C(CCCN1CCN(C3=NCCCC3)CC1)CCC2` (stereo unspecified), the Selectivity in experiment [1] was found to be 14. The same molecule had a Ki in experiment [2] of 414 nM. The molecule `COc1cccc2c1CCCC2CCCNCCC1CCCc2ccccc21` (stereo unspecified) had a Ki in experiment [2] of 22.8 nM.

Take `COc1cccc2c1CCCC2CCCNCCNc1ccccc1` (stereo unspecified): the Selectivity in experiment [1] was 0.05; in the experiment listed under Cavia porcellus, 8. Moreover, the affinity in experiment [2], expressed as Ki, was 14.1 nM. As to `COc1cccc2c1CCCC2CCCNCCc1ccccc1` (stereo unspecified), the affinity in experiment [2] corresponds to a Ki of 31.4 nM.

In the case of `COc1cccc2c1CCCC2CCCN1CCN(C2CCCCC2)CC1` (stereo unspecified), the Ki in experiment [3] turned out to be 71 nM; in experiment [2], 28.6 nM. Regarding `C1=C(CCCN2CCN(Cc3ccccc3)CC2)c2ccccc2CC1`, affinity in experiment [2] was put at a Ki of 214 nM.

As to `c1ccc2c(c1)CCCC2CCCN1CCN(C2=NCCCC2)CC1` (stereo unspecified), the Ki in experiment [3] amounted to 111 nM; in experiment [2], 44.2 nM. The same molecule returned a Selectivity in experiment [1] of 1. As to `COc1cccc2c1CCCC2CCCN1CCN(Cc2ccccc2)CC1` (stereo unspecified), the results for the Ki in experiment [3] and in experiment [2] were 25.7 nM and 3.6 nM, respectively. Regarding `COc1cccc2c1CCCC2CCCCN1CCN(C2=NCCCC2)CC1` (stereo unspecified), the Ki in experiment [3] turned out to be 396 nM; in experiment [2] it was 37.1 nM. `COc1cccc2c1CCCC2CCCN1CCNCC1` (stereo unspecified) registered a Ki in experiment [2] greater than 1430 nM. In the case of `COc1cccc2c1CCCC2CCCNCCCc1ccccc1` (stereo unspecified), in experiment [2], affinity was put at a Ki of 4.4 nM.

One may read the Ki as the dissociation constant of the complex between target and ligand, obtained from inhibition or displacement.
